The record followed here is ChEMBL document CHEMBL3603830, “Synthesis and structure-activity relationship of uracil nucleotide derivatives towards the identification of human P2Y6 receptor antagonists” (Bioorg Med Chem, 2015).

For data set [1], the target named is P2Y purinoceptor 4 (Homo sapiens) (UniProt P51582). The data set is described as follows: Agonist activity at human recombinant P2Y4 receptor expressed in human 1321N1 cells assessed as increase in intracellular calcium level by fluo-4 dye-based spectrofluorometric analysis. The data set is classed as functional, cell-based.
Chain of P2Y purinoceptor 4 (Homo sapiens) (P51582 whole entry): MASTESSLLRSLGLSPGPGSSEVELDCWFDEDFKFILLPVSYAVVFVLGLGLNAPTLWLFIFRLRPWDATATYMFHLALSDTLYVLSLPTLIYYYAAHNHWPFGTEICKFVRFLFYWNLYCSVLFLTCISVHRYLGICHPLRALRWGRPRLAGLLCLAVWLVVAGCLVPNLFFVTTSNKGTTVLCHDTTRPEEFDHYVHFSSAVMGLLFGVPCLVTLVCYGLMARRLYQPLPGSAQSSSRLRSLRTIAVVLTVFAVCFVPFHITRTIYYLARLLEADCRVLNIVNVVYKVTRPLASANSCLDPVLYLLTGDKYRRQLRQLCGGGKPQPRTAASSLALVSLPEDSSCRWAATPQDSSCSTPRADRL
Data set [2] deals with T1, P2Y purinoceptor 6 (Homo sapiens, UniProt Q15077). Kind of data set: Antagonist activity at human recombinant P2Y6 receptor expressed in human 1321N1 cells assessed as inhibition of UDP-induced increase in intracellular calcium level incubated for 2 mins prior to UDP induction by fluo-4 dye-based spectrofluorometric analysis. The data set is classed as functional, cell-based. The procedure, abridged:
(§1)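 hP2Y6-R-expressing 1321N1 cells, Fluo-4/AM-loaded (1 µM, 25 min, 37 °C, then 25 min de-esterification) in HBSS with Ca2+/Mg2+, stirred in a cuvette with fluorescence at 488/520 nm. Analogue given 2 min before 1 µM UDP stimulation. Calcium calculated from Triton X-100/EDTA calibration. Two experiments in duplicate, mean ± SEM; one-way ANOVA against vehicle control.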
In general terms: Calcium assays in cells follow changes in intracellular calcium, usually with a dye or a luminescent sensor.

In data set [3] the target is T1, P2Y purinoceptor 6. Kind of data set: Antagonist activity at human recombinant P2Y6 receptor expressed in human 1321N1 cells assessed as inhibition of UDP-induced increase in intracellular calcium level at 100 uM incubated for 2 mins prior to UDP induction by fluo-4 dye-based spectrofluorometric analysis. The format is functional, cell-based. The procedure, abridged: as §1

Data set [4] has as its target T2, NPP1 (ectonucleotide pyrophosphatase/phosphodiesterase family member 1) (Homo sapiens, UniProt P22413).
T2 sequence (P22413 whole entry): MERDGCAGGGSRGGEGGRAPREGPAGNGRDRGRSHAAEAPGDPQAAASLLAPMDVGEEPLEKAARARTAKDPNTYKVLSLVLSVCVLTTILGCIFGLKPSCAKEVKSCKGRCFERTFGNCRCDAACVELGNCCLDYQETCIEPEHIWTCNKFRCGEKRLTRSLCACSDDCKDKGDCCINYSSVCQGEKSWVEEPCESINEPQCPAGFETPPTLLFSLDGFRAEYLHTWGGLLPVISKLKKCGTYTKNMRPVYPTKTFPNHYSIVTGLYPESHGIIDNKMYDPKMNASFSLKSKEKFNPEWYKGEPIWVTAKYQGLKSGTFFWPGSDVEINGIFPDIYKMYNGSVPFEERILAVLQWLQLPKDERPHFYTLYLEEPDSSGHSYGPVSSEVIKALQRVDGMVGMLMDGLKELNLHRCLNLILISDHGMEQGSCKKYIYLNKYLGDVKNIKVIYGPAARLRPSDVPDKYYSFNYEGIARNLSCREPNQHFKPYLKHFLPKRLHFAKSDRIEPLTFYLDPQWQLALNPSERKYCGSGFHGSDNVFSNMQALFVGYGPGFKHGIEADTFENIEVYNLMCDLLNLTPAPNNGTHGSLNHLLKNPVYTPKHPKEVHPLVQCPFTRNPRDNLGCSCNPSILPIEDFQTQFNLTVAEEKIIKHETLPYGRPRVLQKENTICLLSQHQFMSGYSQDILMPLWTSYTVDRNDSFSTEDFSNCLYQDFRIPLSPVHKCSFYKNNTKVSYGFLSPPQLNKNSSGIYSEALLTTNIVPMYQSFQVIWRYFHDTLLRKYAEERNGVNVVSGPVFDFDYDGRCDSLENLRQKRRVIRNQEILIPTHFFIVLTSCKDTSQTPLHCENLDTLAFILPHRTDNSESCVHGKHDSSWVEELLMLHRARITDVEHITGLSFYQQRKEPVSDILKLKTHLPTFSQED
The data set is described as follows: Drug metabolism assessed as human NPP1-mediated compound hydrolysis at 100 uM after 2 hrs by HPLC analysis relative to UDP-treated control. The format is ADME. Conditions: human NPP1 enzyme, read-out: Drug metabolism. Summed up: (§2)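 Compound at 100 µM incubated at 37 °C with hNPP1 for 2 h or hNPP3 for 3 h, in buffer of 1 mM CaCl2, 200 mM NaCl, 10 mM KCl and 100 mM Tris, pH 8.5. Quenched with perchloric acid, neutralized to pH 7 with KOH, then C18 HPLC with isocratic TEAA (pH 7)/CH3CN. Degradation taken from the nucleoside monophosphate peak area minus control, relative to 100% UDP hydrolysis.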

Data set [5] addresses T1, P2Y purinoceptor 6. The data set is described as follows: Agonist activity at human recombinant P2Y6 receptor expressed in human 1321N1 cells assessed as increase in intracellular calcium level at =>100 uM by fluo-4 dye-based spectrofluorometric analysis. The format is functional, cell-based. Summed up: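 1321N1 cells stably expressing recombinant hP2Y6-R were trypsin/EDTA-detached, loaded with 1 µM Fluo-4/AM in HBSS (Ca2+/Mg2+) for 25 min at 37 °C, then held 25 min at 37 °C for de-esterification. Stirred cuvette suspension read at ex 488/em 520 nm after compound addition, with UDP as control. Fmax/Fmin set with 0.1% Triton X-100 then 50 mM EDTA; [Ca2+] = Kd(F−Fmin)/(Fmax−F).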

Data set [6] deals with T3, NPP3 (ectonucleotide pyrophosphatase/phosphodiesterase family member 3) (Homo sapiens, UniProt O14638).
T3 sequence (O14638 whole entry): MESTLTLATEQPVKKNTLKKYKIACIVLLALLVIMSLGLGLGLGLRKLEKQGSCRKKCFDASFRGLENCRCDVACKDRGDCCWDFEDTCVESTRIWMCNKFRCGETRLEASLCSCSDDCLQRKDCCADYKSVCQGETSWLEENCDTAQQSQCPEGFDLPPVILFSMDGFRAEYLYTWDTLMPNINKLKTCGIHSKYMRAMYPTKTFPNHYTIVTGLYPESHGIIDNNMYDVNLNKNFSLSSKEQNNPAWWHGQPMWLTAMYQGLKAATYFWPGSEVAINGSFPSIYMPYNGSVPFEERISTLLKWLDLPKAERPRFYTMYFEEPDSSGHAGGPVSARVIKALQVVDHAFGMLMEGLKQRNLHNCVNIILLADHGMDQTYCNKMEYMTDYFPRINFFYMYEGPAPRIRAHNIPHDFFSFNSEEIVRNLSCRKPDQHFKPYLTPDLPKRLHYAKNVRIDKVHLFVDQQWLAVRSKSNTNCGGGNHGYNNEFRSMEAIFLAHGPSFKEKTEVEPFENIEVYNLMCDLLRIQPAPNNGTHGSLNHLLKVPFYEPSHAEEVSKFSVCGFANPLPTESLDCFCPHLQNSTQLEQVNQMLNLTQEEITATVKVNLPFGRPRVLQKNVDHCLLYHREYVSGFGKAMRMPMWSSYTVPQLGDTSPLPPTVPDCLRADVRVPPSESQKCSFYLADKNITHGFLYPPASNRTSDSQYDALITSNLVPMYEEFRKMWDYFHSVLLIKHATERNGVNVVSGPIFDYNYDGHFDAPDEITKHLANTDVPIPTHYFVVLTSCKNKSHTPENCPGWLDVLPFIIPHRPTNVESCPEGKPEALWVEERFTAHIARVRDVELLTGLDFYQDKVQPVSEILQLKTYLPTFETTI
Kind of data set: Drug metabolism assessed as human NPP3-mediated compound hydrolysis at 100 uM after 3 hrs by HPLC analysis relative to UDP-treated control. The format is ADME. To be noted: human NPP3 enzyme, read-out: Drug metabolism. The procedure, abridged:
as §2

The target in data set [7] is P2Y purinoceptor 2 (Homo sapiens) (UniProt P41231). The data set is described as follows: Agonist activity at human recombinant P2Y2 receptor expressed in human 1321N1 cells assessed as increase in intracellular calcium level by fluo-4 dye-based spectrofluorometric analysis. The format is functional, cell-based.
Chain of P2Y purinoceptor 2 (Homo sapiens) (P41231 whole entry): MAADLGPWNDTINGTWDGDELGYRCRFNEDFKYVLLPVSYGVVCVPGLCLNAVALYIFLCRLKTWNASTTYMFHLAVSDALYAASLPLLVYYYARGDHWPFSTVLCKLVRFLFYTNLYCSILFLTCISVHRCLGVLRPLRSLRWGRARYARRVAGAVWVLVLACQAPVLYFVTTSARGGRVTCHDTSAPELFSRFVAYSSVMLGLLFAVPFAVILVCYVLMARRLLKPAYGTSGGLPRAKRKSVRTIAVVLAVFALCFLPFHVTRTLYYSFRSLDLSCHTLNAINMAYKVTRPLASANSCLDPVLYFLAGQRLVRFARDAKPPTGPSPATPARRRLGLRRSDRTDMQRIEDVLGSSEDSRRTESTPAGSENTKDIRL

What is called pIC50 is −log10 of the IC50, conventionally taken in molar units.

pIC50: −log10 of the molar value. Active and inactive are the calls of the source. The calls are words filed in the database; no cut-off is given here.

T1 sequence (Q15077 whole entry): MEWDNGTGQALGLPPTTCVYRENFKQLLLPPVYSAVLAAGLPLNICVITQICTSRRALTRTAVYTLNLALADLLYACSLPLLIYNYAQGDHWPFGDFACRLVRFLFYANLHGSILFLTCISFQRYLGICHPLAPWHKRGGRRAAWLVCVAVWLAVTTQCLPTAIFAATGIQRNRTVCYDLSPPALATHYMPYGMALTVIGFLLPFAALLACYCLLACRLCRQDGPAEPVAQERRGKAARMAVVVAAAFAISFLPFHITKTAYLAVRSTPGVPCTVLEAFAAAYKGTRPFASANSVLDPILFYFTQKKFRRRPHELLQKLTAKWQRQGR

Consider `O=c1ccn([C@@H]2O[C@H](COP(=O)(O)OS(=O)(=O)O)[C@@H](O)[C@H]2O)c(=O)[nH]1`, for which the result in data set [1] and in data set [7] was inactive. Moreover, at P2Y purinoceptor 6 [2], the negative logarithm of the IC50 (pIC50) was 3.95. Also, the inhibition result at P2Y purinoceptor 6 [3] was “Active”. Further, in data set [4], the metabolised at 2 h, 100 µM was determined as 27.9%. For the same molecule, the outcome on P2Y purinoceptor 6 [5] was Active. Moreover, the metabolised at 3 h, 100 µM in data set [6] came to 28.3%.
